Assay results reported in ChEMBL document CHEMBL1142636 (2000).

Experiments:
[1] = system: XF498; experiment: Growth inhibition of human XF498 cells; type: functional
In short: (§1)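 Tested at the NCI in its human disease-oriented in vitro screen of 60 tumour cell lines, following the Monks et al. methods. Activity is expressed as GI50, given as log molar values.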

[2] = system: UO-31; experiment: Growth inhibition of human UO31 cells; type: functional; in short: as §1
[3] = system: Malme-3M; experiment: Growth inhibition of human MALME-3M cells; type: functional
[4] = Growth inhibition of human […] cells; type: functional
[5] = system: M19-MEL; experiment: Growth inhibition of human M19-MEL cells; type: functional
[6] = system: SF-539; experiment: Growth inhibition of human SF539 cells; type: functional; in short: as §1
[7] = system: K562; experiment: Growth inhibition of human K562 cells; type: functional
[8] = system: NCI-H460; experiment: Growth inhibition of human NCI-H460 cells; type: functional
[9] = system: NCI-H226; experiment: Growth inhibition of human NCI-H226 cells; type: functional
[10] = system: COLO 205; experiment: Growth inhibition of human COLO205 cells; type: functional
[11] = system: SK-MEL-28; experiment: Growth inhibition of human SK-MEL-28 cells; type: functional; in short: as §1
[12] = Growth inhibition of human OVACR8 cells; type: functional
[13] = system: SNB-75; experiment: Growth inhibition of human SNB75 cells; type: functional; in short: as §1
[14] = system: KM-20L2; experiment: Growth inhibition of human KM20L2 cells; type: functional
[15] = system: HOP-18; experiment: Growth inhibition of human HOP18 cells; type: functional
[16] = Growth inhibition of human DMS144 cells; type: functional
[17] = system: DMS-273; experiment: Growth inhibition of human DMS273 cells; type: functional
[18] = system: SNB-19; experiment: Growth inhibition of human SNB19 cells; type: functional; in short: as §1
[19] = system: CCRF-CEM; experiment: Growth inhibition of human CCRF-CEM cells; type: functional
[20] = system: HOP-92; experiment: Growth inhibition of human HOP92 cells; type: functional
[21] = system: M14; experiment: Growth inhibition of human M14 cells; type: functional
[22] = Growth inhibition of human OVACR5 cells; type: functional
[23] = system: DLD-1; experiment: Growth inhibition of human DLD1 cells; type: functional
[24] = system: NCI-H322M; experiment: Growth inhibition of human NCI-H322M cells; type: functional
[25] = system: HT-29; experiment: Growth inhibition of human HT29 cells; type: functional
[26] = system: A549; experiment: Growth inhibition of human A549 cells; type: functional
[27] = system: LOX IMVI; experiment: Growth inhibition of human LOX IMVI cells; type: functional
[28] = system: UACC-62; experiment: Growth inhibition of human UACC62 cells; type: functional; in short: as §1
[29] = system: HCT-15; experiment: Growth inhibition of human HCT15 cells; type: functional
[30] = system: KM12; experiment: Growth inhibition of human KM12 cells; type: functional
[31] = system: SN12C; experiment: Growth inhibition of human SN12C cells; type: functional; in short: as §1
[32] = system: ACHN; experiment: Growth inhibition of human ACHN cells; type: functional
[33] = system: HCC 2998; experiment: Growth inhibition of human HCC2998 cells; type: functional
[34] = system: SW-620; experiment: Growth inhibition of human SW620 cells; type: functional; in short: as §1
[35] = system: HOP-62; experiment: Growth inhibition of human HOP62 cells; type: functional
[36] = Growth inhibition of human HL60(TB) cells; type: functional, HL-60(TB); conditions: HL-60
[37] = Growth inhibition of human OVACR4 cells; type: functional
[38] = system: U-251; experiment: Growth inhibition of human U251 cells; type: functional; in short: as §1
[39] = system: HCT-116; experiment: Growth inhibition of human HCT116 cells; type: functional
[40] = system: RXF 393; experiment: Growth inhibition of human […] cells; type: functional
[41] = system: SR; experiment: Growth inhibition of human SR cells; type: functional; in short: as §1
[42] = system: SK-MEL-5; experiment: Growth inhibition of human SK-MEL-5 cells; type: functional; in short: as §1
[43] = system: NCI-H522; experiment: Growth inhibition of human NCI-H522 cells; type: functional
[44] = system: SK-OV-3; experiment: Growth inhibition of human SK-OV-3 cells; type: functional; in short: as §1
[45] = Growth inhibition of human LXFL529 cells; type: functional; conditions: LXFL 529
[46] = system: SK-MEL-2; experiment: Growth inhibition of human SK-MEL-2 cells; type: functional; in short: as §1
[47] = system: SF-268; experiment: Growth inhibition of human SF268 cells; type: functional; in short: as §1
[48] = system: TK-10; experiment: Growth inhibition of human TK10 cells; type: functional; in short: as §1
[49] = system: 786-0; experiment: Growth inhibition of human 786-0 cells; type: functional
[50] = Growth inhibition of human RPMI8266 cells; type: functional
[51] = system: IGROV-1; experiment: Growth inhibition of human IGROV1 cells; type: functional

COc1cc(C)cc2c1[nH]c1ccccc12 [MURRAYAFOLINE A]
GI50 [1]: 22.4 µM | GI50 [2]: 15.1 µM | GI50 [3]: 8.13 µM | GI50 [4]: 8.91 µM | GI50 [5]: 18.2 µM | GI50 [6]: 6.03 µM | GI50 [7]: 25.1 µM | GI50 [8]: 7.76 µM | GI50 [9]: 8.51 µM | GI50 [10]: 12.3 µM | GI50 [11]: 16.2 µM | GI50 [12]: 7.41 µM | GI50 [13]: 25.1 µM | GI50 [14]: 7.59 µM | GI50 [15]: 0.288 µM | GI50 [16]: 9.55 µM | GI50 [17]: 7.76 µM | GI50 [18]: 25.1 µM | GI50 [19]: 15.5 µM | GI50 [20]: 23.4 µM | GI50 [21]: 7.24 µM | GI50 [22]: 24.5 µM | GI50 [23]: 10.5 µM | GI50 [24]: 12.9 µM | GI50 [25]: 7.76 µM | GI50 [26]: 1.15 µM | GI50 [27]: 12.6 µM | GI50 [28]: 15.1 µM | GI50 [29]: 7.41 µM | GI50 [30]: 8.13 µM | GI50 [31]: 14.1 µM | GI50 [32]: 23.4 µM | GI50 [33]: 14.8 µM | GI50 [34]: 8.32 µM | GI50 [35]: 6.31 µM | GI50 [36]: 6.92 µM | GI50 [37]: 25.1 µM | GI50 [38]: 10.5 µM | GI50 [39]: 11.5 µM | GI50 [40]: 9.33 µM | GI50 [41]: 10.2 µM | GI50 [42]: 9.12 µM | GI50 [43]: 4.27 µM | GI50 [44]: 20.9 µM | GI50 [45]: 18.2 µM | GI50 [46]: 7.41 µM | GI50 [47]: 14.5 µM | GI50 [48]: 25.1 µM | GI50 [49]: 9.33 µM | GI50 [50]: 8.71 µM | GI50 [51]: 14.8 µM
